Measurements collected from several papers.
Each line is one published result; the experiments were not run side by side.
Target: Activin receptor type-1B (ACVR1B, Homo sapiens, UniProt P36896)
One construct used (P36896 24-505): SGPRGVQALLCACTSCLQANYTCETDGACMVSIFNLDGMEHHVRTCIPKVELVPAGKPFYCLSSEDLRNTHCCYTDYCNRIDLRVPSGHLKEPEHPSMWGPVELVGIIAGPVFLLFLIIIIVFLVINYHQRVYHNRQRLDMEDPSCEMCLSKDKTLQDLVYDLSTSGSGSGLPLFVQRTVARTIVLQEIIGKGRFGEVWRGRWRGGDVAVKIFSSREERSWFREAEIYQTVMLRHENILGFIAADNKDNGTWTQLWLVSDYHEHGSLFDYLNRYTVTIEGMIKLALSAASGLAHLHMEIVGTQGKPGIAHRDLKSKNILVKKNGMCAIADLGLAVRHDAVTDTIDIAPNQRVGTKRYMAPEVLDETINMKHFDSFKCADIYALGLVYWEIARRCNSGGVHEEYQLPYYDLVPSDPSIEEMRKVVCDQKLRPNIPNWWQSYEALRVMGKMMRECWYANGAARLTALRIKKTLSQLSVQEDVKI

Cc1nn(C)cc1-c1nc2c(N3CCN(Cc4ccc(Cl)cc4)CC3)c(Cl)cnc2[nH]1  remaining binding (binding; competition with immobilised ligand; 1 µM): 68%
CC(C)(C)c1cc(C=C(C#N)C#N)cc(Br)c1O  remaining activity (enzyme activity; inhibitor; 0.5 µM): 108%
Cn1cc(-c2cc(F)cc(N3CCn4c(cc5c4CCCC5)C3=O)c2CO)cc(Nc2ccc(N3CCN(C4COC4)CC3)cn2)c1=O  inhibition (enzyme activity; inhibitor; 0.1 µM): -1%
Nc1ncc(-c2nc(N3CCOCC3)nc(N3CCOCC3)n2)c(C(F)F)n1  remaining binding (binding; competition with immobilised ligand; 10 µM): 94%
N#CC1(c2ccccn2)CCN(Cc2cc(C(=O)O)c(=O)n3ccccc23)CC1  remaining binding (cell-free assay; competition with immobilised ligand; 1 µM): 94%
C#Cc1n[nH]c2c(-c3cn([C@@H](C)c4ccccn4)c(=O)[nH]c3=O)cc(F)cc12  inhibition (enzyme activity; inhibitor; 0.1 µM): -3.4%
Cn1cc(-c2cccc(N3CCc4c(sc5c4CC(C)(C)C5)C3=O)c2CO)cc(Nc2ccncn2)c1=O  inhibition (enzyme activity; inhibitor; 1 µM): -5%
COc1cc(Nc2ncc(F)c(Nc3ccc4c(n3)NC(=O)C(C)(C)O4)n2)cc(OC)c1OC  inhibition (binding; competition with immobilised ligand; 10 µM): 55%
COc1ncccc1-c1cnn2ccc(N3CCN(C(=O)OC(C)C)CC3)nc12  remaining binding (binding; competition with immobilised ligand; 1 µM): 93%
O=c1[nH]c2ccccc2n1C1CCN(Cc2ccc(-c3[nH]c4cc5ncnc5cc4nc3-c3ccccc3)cc2)CC1  remaining signal (cell-free assay; 0.5 µM): 111%
Cn1cncc1[C@](O)(COc1ccc(C#N)cc1-c1ccc(OC(F)(F)F)cc1)c1ccc(C#N)cc1  remaining binding (cell-free assay; competition with immobilised ligand; 1 µM): 87%
C#Cc1n[nH]c2c(-c3cn([C@@H](C)c4ccccc4)c(=O)[nH]c3=O)cc(F)cc12  inhibition (enzyme activity; inhibitor; 0.1 µM): -3.3%
